Data taken from ChEMBL document CHEMBL3272300, “Mapping the dopamine receptor. 1. Features derived from modifications in ring E of the neuroleptic butaclamol” (J Med Chem, 1979).
Calls of active or inactive are those of the source. No cut-off for these calls is given here.

Experiments:
Mus musculus = test: Inhibition of isolation-induced fighting behaviour in ip dosed Swiss albino mouse measured after 30 mins to 3 hrs; format: functional
In short: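 Albino mice (14–16 g) isolated 4–5 weeks; pairs showing maximal fighting in a morning control session were dosed ip and retested at 30 min and 3 h in 5-min observations. All-or-none: effective if no fighting episode; ED50 = dose abolishing fighting in 50% of pairs, by Litchfield–Wilcoxon.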

Rattus norvegicus [1] = test: Induction of catalepsy in Sprague-Dawley rat at 5 mg/kg, ip measured after 1 to 24 hrs; format: organism-based; design: dose 5 mg/kg, route intraperitoneal; conditions: in vivo
In short: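 Rats (160–180 g), six per group, dosed ip at 5 mg/kg. Catalepsy scored at 1, 2, 4, 6 and 24 h by Wirth stages III and IV; highest mean cataleptic score given as percent of maximum attainable score.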

Rattus norvegicus [2] = test: Behavioral effect in Sprague-Dawley rat assessed as inhibition of d-amphetamine-induced stereotyped behaviour at 20 mg/kg, ip administered 15 mins post challenge measured every 15 mins for 4 hrs post challenge; format: functional, organism-based; design: dose 20 mg/kg
In short: (§1)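 Rats (160–180 g), groups of four or more, given d-amphetamine 10 mg/kg ip, then graded ip doses of test agent or vehicle 15 min later; highest dose 20 mg/kg. Behaviour scored 0 (normal), 1 (excited), 2 (stereotyped) every 15 min for 4 h after amphetamine. MED = lowest dose antagonizing all amphetamine behavioural effects over the 4-h period.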

Rattus norvegicus [3] = test: Inhibition of epinephrine-induced mortality in ip dosed Sprague-Dawley rat compound administered 1 hr prior challenge measured over 24 hrs; format: functional
In short: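 Groups of six or more rats (220–225 g) given graded ip doses; 1 h later epinephrine bitartrate 0.25 mg/kg iv, a dose lethal to untreated rats. Deaths recorded over 24 h. Protective ED50 (dose protecting 50% of rats from lethality) calculated by Litchfield–Wilcoxon method.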

Rattus norvegicus [4] = test: Behavioral effect in ip dosed Sprague-Dawley rat assessed as inhibition of d-amphetamine-induced stereotyped behaviour compound administered 15 mins post challenge measured every 15 mins for 4 hrs post challenge; format: functional; conditions: read-out: MED; in short: as §1
Rattus norvegicus [5] = test: Behavioral effect in ip dosed Sprague-Dawley rat assessed as reduction in conditioned avoidance response compound administered 30 mins prior testing; format: functional
In short: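 Morpurgo discrimination box: trained rats (250–400 g) must leave start chamber for lighted exit within 10 s or get shock. Two-trial control session before dosing; graded ip doses to groups of six or more; ten trials run 30 min post-injection. Avoidance failures expressed as percent of trials; ED50 = dose giving 50% failure.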

`CC(C)(C)C1CCN2C[C@H]3c4ccccc4CCc4cccc(c43)[C@@H]2C1` (some centres not stated) was tested, and the ED50 (Mus musculus) was 2.1 mg/kg, the Activity (Rattus norvegicus [1]) was 93% and the Activity (Rattus norvegicus [2]) was “inactive”. For the same compound, the ED50 (Rattus norvegicus [3]) was 19 mg/kg, the minimal effective dose (Rattus norvegicus [4]) was 0.62 mg/kg and the ED50 (Rattus norvegicus [5]) was 0.8 mg/kg.

In the case of `c1ccc2c(c1)CCc1cccc3c1[C@H]2CN1CCCC[C@@H]31`, the Activity (Rattus norvegicus [2]) was “inactive”.

With `CC(C)(C)C1CCN2C[C@H]3c4ccccc4CCc4cccc(c43)[C@H]2C1` (relative stereo) the Activity (Rattus norvegicus [2]) was “inactive”.

With `CC(C)(C)[C@@]1(O)CC[C@@H]2c3cccc4c3[C@@H](CN2C1)c1ccccc1CC4` (relative stereo) the Activity (Rattus norvegicus [2]) was “inactive”.

For `CC(C)(C)[C@]1(O)CC[C@H]2c3cccc4c3[C@@H](CN2C1)c1ccccc1CC4` (relative stereo), the Activity (Rattus norvegicus [2]) was “inactive”.

With `O[C@H]1CCN2C[C@H]3c4ccccc4CCc4cccc(c43)[C@@H]2C1` (relative stereo) the Activity (Rattus norvegicus [2]) was “inactive”.

For `c1ccc2c(c1)CCc1cccc3c1[C@H]2CN1CCC2(C[C@@H]31)OCCO2` (relative stereo), the Activity (Rattus norvegicus [2]) was “inactive”.

Compound `CC(C)(C)[C@]1(O)CCN2C[C@H]3c4ccccc4CCc4cccc(c43)[C@@H]2C1` [BUTACLAMOL] has an ED50 (Mus musculus) of 1.9 mg/kg, an Activity (Rattus norvegicus [1]) of 60% and an ED50 (Rattus norvegicus [3]) of 15 mg/kg. It also gave a minimal effective dose (Rattus norvegicus [4]) of 0.62 mg/kg and an ED50 (Rattus norvegicus [5]) of 0.64 mg/kg.
